Measured values as given in ChEMBL document CHEMBL4190389, “Synthesis and activity of di- or trisubstituted N-(phenoxyalkyl)- or N-{2-[2-(phenoxy)ethoxy]ethyl}piperazine derivatives on the central nervous system” (Bioorg Med Chem Lett, 2018).
Calls of active or inactive are those of the source. The calls are words filed in the database; no cut-off is given here.

How the values were obtained:
Mus musculus [1] = experiment: Antidepressant-like activity in Albino Swiss CD-1 mouse assessed as immobility time at 5 mg/kg, ip administered 30 mins prior to test measured for last 4 mins of 6 mins observation by forced swim test (reference value: 153.9 to 201.9 secs); format: functional
[2] = target: T1, 5-hydroxytryptamine receptor 1A (Homo sapiens) (UniProt P08908); experiment: Displacement of [3H]8-OH-DPAT from recombinant human 5-HT1A receptor expressed in HEK293 cell membranes at 10^-5 M after 60 mins by liquid scintillation counting method
T1 sequence (whole entry): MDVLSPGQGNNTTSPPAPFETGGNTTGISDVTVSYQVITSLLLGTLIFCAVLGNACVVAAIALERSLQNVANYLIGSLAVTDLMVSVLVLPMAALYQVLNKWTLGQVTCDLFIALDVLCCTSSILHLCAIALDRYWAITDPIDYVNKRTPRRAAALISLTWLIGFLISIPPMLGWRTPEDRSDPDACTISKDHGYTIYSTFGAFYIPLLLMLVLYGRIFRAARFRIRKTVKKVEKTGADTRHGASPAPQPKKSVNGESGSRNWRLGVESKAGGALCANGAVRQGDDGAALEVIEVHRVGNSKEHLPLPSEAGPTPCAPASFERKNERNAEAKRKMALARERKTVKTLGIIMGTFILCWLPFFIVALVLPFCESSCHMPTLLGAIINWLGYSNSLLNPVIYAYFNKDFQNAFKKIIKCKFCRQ

Mus musculus [3] = experiment: Antidepressant-like activity in Albino Swiss CD-1 mouse assessed as immobility time at 20 mg/kg, ip administered 30 mins prior to test measured for last 4 mins of 6 mins observation by forced swim test (reference value: 153.9 to 201.9 secs); format: functional
D(2) dopamine receptor [4] = target: T2, D(2) dopamine receptor (Homo sapiens, UniProt P14416); experiment: Displacement of [3H]methylspiperonee from recombinant human D2 receptor expressed in HEK293 cell membranes at 10^-5 M after 60 mins by liquid scintillation counting method
[5] = target: 5-hydroxytryptamine receptor 6 (Homo sapiens, UniProt P50406); experiment: Displacement of [3H]LSD from recombinant human 5-HT6 receptor expressed in CHO cells cell membranes after 60 mins by liquid scintillation counting method
Mus musculus [6] = experiment: Antidepressant-like activity in Albino Swiss CD-1 mouse assessed as immobility time at 10 mg/kg, ip administered 30 mins prior to test measured for last 4 mins of 6 mins observation by forced swim test (reference value: 153.9 to 201.9 secs); format: functional
[7] = target: T3, 5-hydroxytryptamine receptor 2A (Homo sapiens, UniProt P28223); experiment: biochemical; format: cell-based, HEK293
[8] = target: T4, 5-hydroxytryptamine receptor 7 (Homo sapiens, UniProt P34969); experiment: Displacement of [3H]LSD from recombinant human 5-HT7 receptor expressed in CHO cell membranes at 10^-5 M after 60 mins by liquid scintillation counting method
Mus musculus [9] = experiment: Anxiolytic-like activity in Albino Swiss CD-1 mouse assessed as increase in number of punished crossings at 10 mg/kg, ip administered for 30 mins prior to test measured for 1 min by four-plate test; format: functional, organism-based
In short: (§1)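 Four-plate test in mice, i.p., 30 min before test; vehicle 0.9% NaCl; doses 1.25–10 mg/kg; number of punished crossings counted; mean ± SEM, n = 8–10 mice per group; ANOVA F statistics.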

Mus musculus [10] = experiment: Toxicity in Albino Swiss CD-1 mouse assessed as effect on locomotory activity at 5 to 10 mg/kg, ip administered for 30 mins prior to test measured for 1 min; format: organism-based; conditions: in vivo
In short: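 Mice dosed i.p. 30 min before test; vehicle groups received 0.9% NaCl. Spontaneous locomotion scored as number of crossings during a 1-min session. Each dose compared with its own vehicle group by Student t-test; mean ± SEM, n = 8–10 mice per group.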

[11] = target: T5, Alpha-1A adrenergic receptor (Homo sapiens) (UniProt P35348); experiment: Displacement of [3H]prazosin from recombinant human alpha1 adrenoceptor expressed in CHO cell membranes at 10^-5 M after 30 mins by liquid scintillation counting method
T5 sequence (whole entry): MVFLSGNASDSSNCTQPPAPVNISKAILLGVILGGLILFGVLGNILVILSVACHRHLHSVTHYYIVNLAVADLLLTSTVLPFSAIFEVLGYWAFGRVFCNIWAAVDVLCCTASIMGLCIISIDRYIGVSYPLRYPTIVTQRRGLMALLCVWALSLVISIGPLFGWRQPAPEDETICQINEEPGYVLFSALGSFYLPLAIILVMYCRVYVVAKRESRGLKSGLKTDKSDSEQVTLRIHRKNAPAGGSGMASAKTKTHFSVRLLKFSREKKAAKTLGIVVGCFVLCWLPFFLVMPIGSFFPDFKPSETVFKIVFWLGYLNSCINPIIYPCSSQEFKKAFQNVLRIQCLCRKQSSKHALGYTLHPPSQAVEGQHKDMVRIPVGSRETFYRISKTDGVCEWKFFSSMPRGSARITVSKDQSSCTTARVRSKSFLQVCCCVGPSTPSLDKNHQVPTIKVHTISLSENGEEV

[12] = target: T4, 5-hydroxytryptamine receptor 7; experiment: biochemical; format: cell-based, CHO
[13] = target: T4, 5-hydroxytryptamine receptor 7; experiment: Antagonist activity at human 5-HT7 receptor expressed in CHO-K1 cells assessed as decrease in serotonin-induced cAMP level after 1 hr by TR-FRET assay relative to control; format: functional, cell-based
[14] = target: T4, 5-hydroxytryptamine receptor 7; experiment: Agonist activity at human 5-HT7 receptor expressed in CHO-K1 cells assessed as increase in serotonin-induced cAMP level after 1 hr by TR-FRET assay relative to serotonin; format: functional, cell-based
[15] = target: T1, 5-hydroxytryptamine receptor 1A (Homo sapiens); experiment: Agonist activity at human 5-HT1A receptor expressed in CHO-K1 cells co-expressing Galpha16 assessed as increase in calcium mobilization measured for 30 secs by aequorin-derived luminescence assay relative to serotonin; format: functional, cell-based
[16] = target: T6, Alpha-1A adrenergic receptor (Homo sapiens, UniProt P35348); experiment: Displacement of [3H]prazosin from recombinant human alpha1 adrenoceptor expressed in CHO cell membranes after 30 mins by liquid scintillation counting method
T6 sequence (P35348 whole entry): T5 sequence (whole entry)

Mus musculus [17] = experiment: Toxicity in Albino Swiss CD-1 mouse assessed as death at 30 mg/kg, ip; format: organism-based; conditions: in vivo
In short: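 Deaths counted in mice during maximal electroshock (MES) seizure testing after i.p. dosing, 6 mice per dose (3 or 1 at some top doses); recorded as number dead/number tested alongside protection and rotarod motor impairment (10 rpm); untreated control group included.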

[18] = target: T1, 5-hydroxytryptamine receptor 1A (Homo sapiens); experiment: Antagonist activity at human 5-HT1A receptor expressed in CHO-K1 cells co-expressing Galpha16 assessed as decrease in serotonin-induced calcium mobilization preincubated for 25 mins followed by serotonin challenge measured for 30 secs by aequorin-derived luminescence assay relative to control; format: functional, cell-based
[19] = target: T3, 5-hydroxytryptamine receptor 2A; experiment: Antagonist activity at human 5-HT2A receptor expressed in CHO-K1 cells co-expressing Galpha16 assessed as decrease in serotonin calcium mobilization preincubated for 30 mins followed by serotonin challenge measured for 30 secs by aequorin-derived luminescence assay; format: functional, cell-based
D(2) dopamine receptor [20] = target: T2, D(2) dopamine receptor; experiment: Displacement of [3H]methylspiperonee from recombinant human D2 receptor expressed in HEK293 cells cell membranes after 60 mins by liquid scintillation counting method
D(2) dopamine receptor [21] = target: T2, D(2) dopamine receptor; experiment: Agonist activity at human D2 receptor expressed in CHO-K1 cells co-expressing Galphaqi5 assessed as increase apomorphine-induced calcium mobilization measured for 30 secs by aequorin-derived luminescence assay relative to apomorphine; format: functional, cell-based
[22] = target: T7, 5-hydroxytryptamine receptor 1A (Homo sapiens, UniProt P08908); experiment: Displacement of [3H]8-OH-DPAT from recombinant human 5-HT1A receptor expressed in HEK293 cell membranes after 60 mins by liquid scintillation counting method
T7 sequence (P08908 whole entry): T1 sequence (whole entry)

[23] = target: T4, 5-hydroxytryptamine receptor 7; experiment: Antagonist activity at human 5-HT7 receptor expressed in CHO-K1 cells assessed as decrease in serotonin-induced cAMP level after 1 hr by TR-FRET assay; format: functional, cell-based
[24] = target: T1, 5-hydroxytryptamine receptor 1A (Homo sapiens); experiment: (§2) Antagonist activity at human 5-HT1A receptor expressed in CHO-K1 cells co-expressing Galpha16 assessed as decrease in serotonin calcium mobilization preincubated for 25 mins followed by serotonin challenge measured for 30 secs by aequorin-derived luminescence assay; format: functional, cell-based
[25] = target: T7, 5-hydroxytryptamine receptor 1A; experiment: as §2; format: functional, cell-based
Mus musculus [26] = experiment: Anxiolytic-like activity in Albino Swiss CD-1 mouse assessed as increase in number of punished crossings at 2.5 to 5 mg/kg, ip administered for 30 mins prior to test measured for 1 min by four-plate test; format: functional, organism-based; in short: as §1
Mus musculus [27] = experiment: Toxicity in Albino Swiss CD-1 mouse assessed as effect on locomotory activity at 1.25 to 5 mg/kg, ip administered for 30 mins prior to test measured for 1 min; format: organism-based; conditions: in vivo
D(2) dopamine receptor [28] = target: T2, D(2) dopamine receptor; experiment: Antagonist activity at human D2 receptor expressed in CHO-K1 cells co-expressing Galphaqi5 assessed as decrease in apomorphine-induced calcium mobilization preincubated for 30 mins followed by apomorphine challenge measured for 30 secs by aequorin-derived luminescence assay; format: functional, cell-based

T2 sequence (P14416 whole entry): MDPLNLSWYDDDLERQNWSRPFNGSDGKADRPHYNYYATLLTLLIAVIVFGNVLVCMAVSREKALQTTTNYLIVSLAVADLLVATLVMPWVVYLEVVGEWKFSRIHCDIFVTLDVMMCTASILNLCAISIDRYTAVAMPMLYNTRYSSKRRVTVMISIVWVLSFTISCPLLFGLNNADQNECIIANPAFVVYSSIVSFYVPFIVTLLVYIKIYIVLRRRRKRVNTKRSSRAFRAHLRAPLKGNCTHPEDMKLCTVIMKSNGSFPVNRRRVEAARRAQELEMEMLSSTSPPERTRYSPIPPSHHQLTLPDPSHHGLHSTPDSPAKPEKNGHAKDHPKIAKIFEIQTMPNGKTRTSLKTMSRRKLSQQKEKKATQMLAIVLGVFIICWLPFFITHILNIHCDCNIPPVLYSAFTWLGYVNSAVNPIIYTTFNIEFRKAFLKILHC
Sequence of 5-hydroxytryptamine receptor 6 (P50406 whole entry): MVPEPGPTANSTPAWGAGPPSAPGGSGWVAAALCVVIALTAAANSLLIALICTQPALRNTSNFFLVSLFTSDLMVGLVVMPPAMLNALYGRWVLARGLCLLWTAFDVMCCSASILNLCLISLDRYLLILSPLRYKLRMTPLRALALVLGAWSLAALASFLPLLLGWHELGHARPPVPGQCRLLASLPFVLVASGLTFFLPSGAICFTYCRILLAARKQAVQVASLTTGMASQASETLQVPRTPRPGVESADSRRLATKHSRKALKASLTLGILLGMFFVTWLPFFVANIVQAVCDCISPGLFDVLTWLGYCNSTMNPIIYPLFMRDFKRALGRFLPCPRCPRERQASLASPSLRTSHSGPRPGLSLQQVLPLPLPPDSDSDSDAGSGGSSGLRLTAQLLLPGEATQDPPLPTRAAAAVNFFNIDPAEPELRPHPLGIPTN
T4 sequence (P34969 whole entry): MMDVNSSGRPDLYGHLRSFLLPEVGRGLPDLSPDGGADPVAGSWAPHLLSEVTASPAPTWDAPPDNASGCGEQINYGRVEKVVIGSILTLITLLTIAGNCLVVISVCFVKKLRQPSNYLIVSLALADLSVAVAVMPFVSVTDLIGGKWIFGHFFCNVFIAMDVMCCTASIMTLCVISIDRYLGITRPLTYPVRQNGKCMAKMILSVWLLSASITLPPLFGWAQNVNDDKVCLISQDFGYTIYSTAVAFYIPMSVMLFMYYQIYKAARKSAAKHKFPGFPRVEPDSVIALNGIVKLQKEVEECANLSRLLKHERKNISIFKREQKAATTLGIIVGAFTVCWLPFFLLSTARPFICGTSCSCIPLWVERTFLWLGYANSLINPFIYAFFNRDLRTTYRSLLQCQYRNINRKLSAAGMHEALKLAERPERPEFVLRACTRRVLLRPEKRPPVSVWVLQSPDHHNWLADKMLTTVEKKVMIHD
T3 sequence (P28223 whole entry): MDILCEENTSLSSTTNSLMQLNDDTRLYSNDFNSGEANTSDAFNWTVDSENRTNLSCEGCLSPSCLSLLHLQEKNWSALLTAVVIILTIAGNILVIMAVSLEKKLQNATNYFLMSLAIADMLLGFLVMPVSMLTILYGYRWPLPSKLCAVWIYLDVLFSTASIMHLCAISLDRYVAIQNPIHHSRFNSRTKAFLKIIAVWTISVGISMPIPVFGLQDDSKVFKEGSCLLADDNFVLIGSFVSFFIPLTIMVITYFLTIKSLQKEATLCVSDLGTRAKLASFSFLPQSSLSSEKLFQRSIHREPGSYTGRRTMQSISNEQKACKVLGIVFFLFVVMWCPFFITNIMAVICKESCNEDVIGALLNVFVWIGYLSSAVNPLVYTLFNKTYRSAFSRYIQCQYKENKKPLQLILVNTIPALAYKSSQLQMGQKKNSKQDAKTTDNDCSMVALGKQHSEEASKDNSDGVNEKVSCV

Row | SMILES | Time (Mus musculus [1]) [s] | inhibition [2] | Time (Mus musculus [3]) [s] | inhibition (D(2) dopamine receptor [4]) | Ki [5] [nM] | Time (Mus musculus [6]) [s] | Ki [7] [nM] | Activity (Mus musculus [9]) | Activity (Mus musculus [10]) | inhibition [11] | Ki [12] [nM] | Emax [13] [%] | Emax [14] [%] | other results
1 | Cc1cc(C)c(OCCOCCN2CCN(CCO)CC2)c(C)c1.Cl.Cl | 182.6 | inactive | 197.3 | inactive | > 5000 | 198.1 | > 5000 | Active | Non-Toxic | inactive |  |  |  | inhibition [8]: inactive
2 | Cc1cc(C)c(OCCOCCN2CCN(Cc3ccccc3)CC2)c(C)c1.Cl.Cl | 176.5 | inactive | 157.5 | inactive | > 5000 | 182.4 | 498 | Active | Non-Toxic | inactive | 3160 |  |  | 
3 | CC1CCN(CC[C@H]2CCCN2S(=O)(=O)c2cccc(O)c2)CC1 |  |  |  |  |  |  |  |  |  |  |  | -1 | -1 | 
4 | COc1ccccc1N1CCN(CCOCCOc2cc(C)cc(C)c2C)CC1.Cl.Cl | 165.6 |  | 156.1 |  | 1540 | 141.9 | 159 |  |  |  | 89 | 11 | 9 | Emax [15]: 5%; Ki [16]: 14 nM; Activity (Mus musculus [17]): Non-Toxic; Emax [18]: 4%; IC50 [19]: 4010 nM; Ki (D(2) dopamine receptor [20]): 162 nM; Emax (D(2) dopamine receptor [21]): 1%; Ki [22]: 32 nM; IC50 [23]: 2340 nM; Kb [23]: 995 nM; Kb [24]: 92.3 nM; IC50 [25]: 376 nM; Activity (Mus musculus [26]): Active; Activity (Mus musculus [27]): Non-Toxic; IC50 (D(2) dopamine receptor [28]): 78.5 nM; Kb (D(2) dopamine receptor [28]): 23.4 nM
